Source: PubChem
GPR7 antag: GPR7 receptor antagonists, primary screen, cell-based, fluorescence, single concentration | Neuropeptides B/W receptor type 1 (Homo sapiens), P48145 | GPR7-expressing cells, fluorescence antagonist assay | inhibition, % at 4.4 µM | 290,000 compounds, 1.1% hits | AID 1861, 2009; in the data active = inhibition above about 16%, passing the limit was not always enough;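 also: cells stimulated with the agonist NPW; 0% = agonist with vehicle and 100% = vehicle without agonist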
Target sequence (P48145 whole entry, looked up): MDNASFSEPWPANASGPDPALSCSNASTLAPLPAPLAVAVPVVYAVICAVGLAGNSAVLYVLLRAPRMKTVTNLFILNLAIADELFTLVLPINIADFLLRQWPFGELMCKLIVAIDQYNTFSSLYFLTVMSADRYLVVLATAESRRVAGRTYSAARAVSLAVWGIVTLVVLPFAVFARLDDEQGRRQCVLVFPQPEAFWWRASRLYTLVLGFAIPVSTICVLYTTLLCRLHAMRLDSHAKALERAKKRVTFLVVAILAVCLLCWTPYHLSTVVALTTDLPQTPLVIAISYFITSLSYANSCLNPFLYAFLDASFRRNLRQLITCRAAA
T cruzi repl: inhibitors of intracellular T. cruzi growth, primary screen, luminescence, NIH3T3 host cells. T. cruzi beta-gal in NIH3T3, 90 h. AID 1885, 2009. 300,000 compounds, 1.4% hits. inhibition, % (test concentration not listed);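 active = mean inhibition across valid replicates above about 55%, limit read from the data; inconclusive = mean below that limit but half or more replicates reach it; inactive = mean below it, under half of replicates reach it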;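 also: signal also drops with host cell toxicity which is not excluded here; 0% = plate median of DMSO wells and 100% = zero luminescence signal; higher percent means less beta-gal luminescence so fewer parasites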
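System: Mouse NIH/3T3 fibroblasts infected with β-gal-expressing T. cruzi Tulahuen C4 | Quantity: NIH/3T3 cells, 5,000 per well | Reagent: 5000 reporter trypomastigotes per well | Dosing: Compound pinned at 50 nL/well, DMSO | Schedule: 3 h host attachment, then at least 90 h co-culture | Detection: GalScreen luminescence, 60 min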
Jurkat NFkB inh: inhibitors of induced NF-kB luciferase reporter, primary screen, TCR NF-kB activation inhibitor project, cell-based, luminescence, uHTS | Jurkat, PMA/ionomycin-induced NF-kB luciferase reporter | inhibition, % at 4 µM | 330,000 compounds, 0.53% hits | AID 435003, 2010; in the data active = inhibition above about 50%
HSF1 activator: HSF-1 activators, primary screen, NIH3T3-HGL cells, MG132 stress, luminescence, single point | NIH3T3-HGL HSF-1 luciferase reporter, 8 h; 100% = twice DMSO control signal | activation, % at 9 µM | 300,000 compounds, 1.7% hits;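 active = mean replicate activation of at least 50% with a set share of replicates each reaching 50%; inconclusive = only one of those two conditions met; inactive = mean below 50% and too few replicates reaching it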;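 also: 0% = median of the neutral control wells and 100% = twice that signal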
697 NFkB inh: inhibitors of PMA/ionomycin-induced NF-kB reporter, 697 cells, primary screen, B-cell NF-kB inhibitor project, cell-based, luminescence, uHTS; 697 B-cell NF-kB luciferase reporter, 16 h; inhibition, % at 4 µM; 330,000 compounds, 0.33% hits; in the data active = inhibition above about 35%
HSF1 inhib: HSF1 inhibitors in luciferase reporter cells, primary screen, cell-based, NIH3T3, luminescence | 300,000 compounds, 0.77% hits | NIH3T3-HGL HSE-luciferase, MG132-induced, luminescence 8 h; hits give low values | activity change, negative = inhibition, % at 7.5 µM (by protocol);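 active = more than half of replicate wells show activity change below -50%, luminescence cut by over half; inconclusive = some wells, but at most half, below -50%; inactive = no replicate well below -50%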;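 also: luciferase reports HSF-1 transcriptional activity via heat shock element; 0% = median of DMSO wells and -100% = zero luminescence signal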
Jurkat NFkB conf: PMA/ionomycin-induced NF-kB reporter inhibitors, Jurkat retest, confirmation, T-cell NF-kB inhibitor project, cell-based, luminescence, single concentration; shares compounds with Jurkat NFkB inh; Jurkat NF-kB luciferase, 16 h; inhibition, % at 4 µM; 2,700 compounds, 27% hits; AID 435020, 2010;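 active = inhibition reaching about 45% at 4 µM in either replicate, limit read from the data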;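 also: plate controls were PMA/ionomycin stimulated DMSO wells for no effect and unstimulated DMSO wells for full effect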
The depositor's hits bear a star; ? = inconclusive; nt = no result given. The list is not random: actives were taken first. Their share in the collection is about 4.8%.

SMILES	GPR7 antag	T cruzi repl	Jurkat NFkB inh	HSF1 activator	697 NFkB inh	HSF1 inhib	Jurkat NFkB conf
Cc1cccc(OCCC(=O)N(C)CC(=O)Nc2cccc3ccccc23)c1	-3.6	-7.3	-8.5	14.1	-3.9	3.5	nt
CCOc1cccc(C(=O)Nc2ccc3[nH]ncc3c2)c1	-6.2	4.6	-150.6	16.0	-26.7	11.8	-63.1
COC(=O)CSc1nnc(-c2ccco2)o1	1.5	-3.5	-2.4	5.8	-1.3	-1.0	nt
CCc1cc(C(=O)N2CCN(S(=O)(=O)c3ccc(Cl)cc3)CC2)sc1C	nt	nt	5.6	nt	18.4	nt	nt
Cc1ccc(S(=O)(=O)Nc2cccc(-c3ccc4nncn4n3)c2)cc1	nt	15.4	58.8*	-11.4	-7.6	-7.2	47.9*
COc1nc(-c2ccccc2)cc(-c2ccc3c(c2)OCO3)c1C#N	-12.8	-12.5	56.5*	-4.0	-29.3	1.3	11.3
Cc1cccc(NC(=O)CNC(=O)COC(=O)C2CC2C)c1C (stereo not given)	nt	nt	-9.3	nt	-16.5	nt	nt
COc1cccc(C(=O)Nc2ccc3nc(N4CCN(c5ncccn5)CC4)cc(C)c3c2)c1OC	-22.2	nt	19.1	nt	-28.3	nt	nt
O=C(Nc1ccc2c(c1)OCO2)c1ccc(Br)s1	-0.8	-21.6	-178.4	34.3	-77.3	23.3	-85.1
CC1(C)CC(=O)C=C(NCc2ccc(C(=O)O)cc2)C1	-13.8	-11.5	-10.4	2.8	13.5	-4.5	nt
CC(=O)N(C)C1=C(N2CCOCC2)C(=O)c2ccccc2C1=O	-4.0	-113.0	86.6*	14.6	31.5	-4.2	79.2*
C=C(C)COc1cc2oc(=O)c(CC(=O)N3C[C@H]4C[C@@H](C3)c3cccc(=O)n3C4)c(C)c2cc1Cl	2.2	25.7	5.4	-1.2	26.5	-0.8	nt
CCOc1ccccc1C(=O)Nc1ccc2nc(N3CCN(c4ncccn4)CC3)cc(C)c2c1	-16.2	nt	70.2*	nt	-49.4	nt	43.7
CCCCNc1ncnc2c1nnn2Cc1ccccc1Cl	3.1	6.5	-3.6	-19.4	-35.2	-3.7	nt
Cc1ccc(NC(=S)Nc2ccc(F)cc2)c(C)c1	-7.4	-17.8	3.9	14.9	0.5	2.4	nt
Cc1ccc(/C=N/NC(=O)c2ccc3ccccc3c2)s1	-3.0	-24.3	51.5*	-3.0	-40.3	4.7	34.2
Cc1cc(Br)cn2cc(C(=O)O)nc12	-16.0	0.2	0.6	1.8	11.7	-2.1	nt
CCCN(Cc1nnc(-c2cccs2)o1)C(=O)CN1C(=O)NC2(CCCCC2)C1=O	nt	nt	5.4	nt	-7.3	nt	nt
COc1ccccc1N1CCN(C(=O)c2ccc(-c3ccc(Cl)cc3)o2)CC1	nt	nt	62.9*	nt	-47.6	nt	52.7*
CC(NC(=O)/C=C/c1ccccc1[N+](=O)[O-])C1CC2CCC1C2 (stereo not given)	13.0	19.9	5.8	-4.8	1.3	-3.8	nt
C#CCOCCOCCOCCNc1nc(N2CCN(C(=O)CCCCCCCCCCNC(=O)[C@H](CCCCN)n3cc(C[C@@H](C)CC)nn3)CC2)nc(N2CCN(C(=O)CCCCCCCCCCNC(=O)[C@@H]([C@H](C)O)n3cc(C)nn3)CC2)n1	nt	nt	91.5*	nt	-41.0	nt	0.4
CC(=O)N/C(N)=N/c1nc(=O)c2ccccc2s1	-15.6	-12.0	-27.4	20.2	-27.2	1.9	nt
Cc1c(C)n(-c2ccc(Cl)cc2)c2ncnc(N)c12	-6.2	8.4	-14.2	-8.2	-52.6	-4.3	nt
O=C(CSc1ccccc1)Nc1ccc(N2CCOCC2)c(F)c1	-8.3	6.0	-42.9	41.6	-46.3	25.8	nt
Cc1cc(N2CCN(C)CC2)ccc1NC(=O)c1c2c(nc3ccccc13)CCN(Cc1ccccc1)C2	1.9	58.0*	76.6*	25.0	10.5	-0.6	10.8
CCOC(=O)C1CCN(C(C(=O)Nc2ccc3c(c2)OCCO3)c2ccccc2)CC1 (stereo not given)	2.5	-9.7	-17.5	17.3	-20.9	7.8	nt
N#C/C(=N\Nc1cccc(F)c1)C(=N)N1CCCCCC1	-6.2	19.3	-167.7	?	-142.9	21.4	-52.9
Nc1nc(SCC(=O)Nc2ccc(Cl)cn2)n[nH]1	1.2	-10.0	2.8	0.1	19.6	-1.0	nt
N#C/C(=C\c1ccc(N2CCOCC2)o1)c1ccccc1	3.3	-9.5	-0.6	38.9	-16.7	27.8	nt
